Experimental data gathered from unrelated publications.
Medium: plasma

Structure (SMILES) | test system | conditions | bioavailability [%]
O=C(Nc1cc(F)c(F)c(F)c1)c1ccc(F)c(S(=O)(=O)NCc2cccc(B(O)O)c2)c1 | male Sprague-Dawley rat | oral, 20 mg/kg | 2.85
CCOC(=O)[C@@]12C[C@@H]1[C@@H](n1ccc3c(NC)nc(C#Cc4ccc(Cl)s4)nc31)[C@H](O)[C@@H]2O | male Sprague-Dawley rat | oral, 5 mg/kg | 92
CNC(=O)c1cccc(-c2ccc([C@@H](O)[C@H]3O[C@H](CO)[C@@H](O)[C@H](O)[C@@H]3O)c(C)c2)c1 | male Sprague-Dawley rat | oral, 10 mg/kg, single dose | 1.95
Cn1cc(-c2cc(N3CCCCS3(=O)=O)ccc2Oc2ccc(F)cc2F)c2c(F)c[nH]c2c1=O | Sprague-Dawley rat | oral, 3 mg/kg | 20 to 30
COc1c(C#N)ccnc1N1C2CCC1CN(C(=O)c1cccnc1-n1cccn1)C2 | rat | oral, 30 mg/kg | 8.5
C=CC(=O)Nc1cc(Nc2nccc(Nc3cc(Cl)c(F)cc3C(C)(C)O)n2)c(OC)cc1N1CC[C@@H](N(C)C)C1 | Wistar rat | oral, 3 mg/kg | 39.6
CN1CCC(COc2cnc(-c3cccc(Cn4nc(-c5cccc(C#N)c5)ccc4=O)c3)nc2)CC1 | male Sprague-Dawley rat | oral, 20 mg/kg | 56
Oc1c(-n2ccnn2)cnn1-c1cc(N2CCOCC2)ncn1 | male rat | oral, 5 mg/kg | 34
CC(C)(O)[C@H]1CC[C@H](Nc2ccc3ncc(-c4cccc(C(F)(F)F)c4)n3n2)CC1 | female Sprague-Dawley rat | oral, 40 mg/kg | 39
Oc1c(-c2cccnc2)cnn1-c1ccccn1 | rat | oral, 30 mg/kg | 35
CCc1cc(OC)c2nccc(N3CCc4c(cc(Cn5ccnc5)cc4-c4cn(C)nc4C(F)(F)F)C3=O)c2c1 | male Sprague-Dawley rat | oral, 50 mg/kg | 65
Oc1c(Br)cc(Cl)c2cccnc12 | Sprague-Dawley rat | oral, 20 mg/kg | 39
N#Cc1ccc(-c2ccc(C[C@@H](C#N)NC(=O)C3(N)CCOCC3)cc2)cc1 | Sprague-Dawley rat | oral, 3 mg/kg | 92
COCCOc1cc(CC2CCN(CCc3ccc4c(c3)C(=O)CCO4)CC2)ccc1Br.O=S(=O)(O)c1ccccc1 | male rat | oral, 10 mg/kg | 7.3
Cc1c(-c2ccccc2)cccc1N1C(=O)c2cc(CN[C@H](C(=O)O)C(C)O)c(OCc3cccc(C#N)c3)cc2C1=O (stereo partly shown) | Sprague-Dawley rat | oral, 50 mg/kg | 0.31
CC[C@H](C)[C@H](NC(=O)[C@H](Cc1ccccc1)NC(=O)[C@H](CCC(=O)O)NC(=O)[C@H](CCCNC(=N)N)NC(=O)[C@H](C)NC(=O)[C@H](C)NC(=O)[C@H](CCC(N)=O)NC(=O)[C@H](CCC(=O)O)NC(=O)[C@H](CCC(=O)O)NC(=O)[C@H](CC(C)C)NC(=O)[C@H](Cc1ccc(O)cc1)NC(=O)[C@H](CO)NC(=O)[C@H](CO)NC(=O)[C@@H](NC(=O)[C@H](CC(=O)O)NC(=O)[C@H](CO)NC(=O)[C@@H](NC(=O)[C@H](Cc1ccccc1)NC(=O)[C@@H](NC(=O)CNC(=O)[C@H](CCC(=O)O)NC(=O)[C@H](C)NC(=O)CCc1c[nH]cn1)[C@@H](C)O)[C@@H](C)O)C(C)C)C(=O)N[C@@H](C)C(=O)N[C@@H](Cc1c[nH]c2ccccc12)C(=O)N[C@@H](CC(C)C)C(=O)N[C@H](C(=O)N[C@@H](CCCNC(=N)N)C(=O)NCC(=O)N[C@@H](CCCNC(=N)N)C(=O)N[C@@H](CCCCNC(=O)COCCOCCNC(=O)COCCOCCNC(=O)CC[C@H](NC(=O)CCCCCCCCCCCCCCCCC(=O)O)C(=O)O)C(=O)O)C(C)C | rat | subcutaneous, 20 nmol/kg | 38.7
